The test system of this test is human platelets, SFLLRN-induced actin polymerization, FITC-phalloidin flow. Description: inhibition of SFLLRN-induced platelet actin polymerization, late-stage follow-up, selectivity assay for platelet granule secretion inhibitor project, cell-based, FITC-phalloidin flow cytometry, human platelets (AID 2655). To be noted: at 10 µM; stronger effect = higher value. In short, it runs like this:
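Test system: Gel-filtered platelets / Signal: FITC-phalloidin flow cytometry in fixed, permeabilized platelets / Reagent: 5 µM SFLLRN or none / Schedule: compound 20 min and SFLLRN 15 min, both 37 °C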
In general terms: Flow cytometry measures light scatter and fluorescence of single cells or particles in a stream.

The record followed here is PubChem BioAssay AID2655 (Broad Institute, 2010).

`O=C(Nc1cccc(NC(=O)c2ccccc2Cl)c1)c1ccco1`: the inhibition (usually the relative decrease from the control value, in per cent) is 71.4%.

For `CCCC(=O)Nc1cccc(NC(=O)c2ccccc2Br)c1`, the inhibition is 80.4%.
